Source: ChEMBL document CHEMBL4396907, “Structure-activity relationship study and biological evaluation of SAC-Garlic acid conjugates as novel anti-inflammatory agents” (Eur J Med Chem, 2019)
Active and inactive are the calls of the source. The calls are words filed in the database; no cut-off is given here.

Assays:
Toll-like receptor 2 = Toll-like receptor 2 (Mus musculus, UniProt Q9QUN7); assay: Antagonist activity at TLR2 in mouse RAW264.7 cells assessed as PAM3CSK4-induced NO production measured after 24 hrs by Griess assay; type: cell-based
Chain of Toll-like receptor 2 (Q9QUN7 whole entry): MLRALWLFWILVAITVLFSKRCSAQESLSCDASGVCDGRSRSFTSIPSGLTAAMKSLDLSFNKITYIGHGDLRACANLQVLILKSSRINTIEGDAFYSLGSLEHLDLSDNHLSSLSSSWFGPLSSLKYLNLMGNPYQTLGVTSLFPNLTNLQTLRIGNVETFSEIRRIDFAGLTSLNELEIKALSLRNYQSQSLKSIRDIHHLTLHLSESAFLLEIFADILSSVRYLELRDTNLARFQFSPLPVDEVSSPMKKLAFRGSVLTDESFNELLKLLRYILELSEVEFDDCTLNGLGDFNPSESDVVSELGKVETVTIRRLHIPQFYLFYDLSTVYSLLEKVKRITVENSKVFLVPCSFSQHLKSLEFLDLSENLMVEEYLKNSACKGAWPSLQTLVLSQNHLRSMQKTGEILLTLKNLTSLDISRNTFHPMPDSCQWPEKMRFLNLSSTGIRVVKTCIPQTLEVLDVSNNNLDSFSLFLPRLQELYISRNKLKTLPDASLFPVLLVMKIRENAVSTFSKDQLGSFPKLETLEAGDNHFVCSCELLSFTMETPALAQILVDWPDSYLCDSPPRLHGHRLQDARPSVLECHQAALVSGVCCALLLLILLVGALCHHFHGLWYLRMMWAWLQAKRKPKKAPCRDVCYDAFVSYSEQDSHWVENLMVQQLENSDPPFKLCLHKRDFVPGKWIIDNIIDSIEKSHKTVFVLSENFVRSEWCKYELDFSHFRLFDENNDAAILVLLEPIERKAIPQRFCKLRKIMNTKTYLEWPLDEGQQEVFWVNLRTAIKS
Outline: (§1)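 RAW 264.7 cells in DMEM/10% FBS/pen-strep, 80,000 per well, preincubated 24 h at 37 °C, 5% CO2. Nonadherent cells removed, medium changed to plain DMEM. Cells co-treated with compound and 200 ng/mL Pam3CSK4 for 24 h. Nitrite in supernatant measured by modified Griess reagent (sulfanilic acid/phosphoric acid, then naphthylethylenediamine), read at OD560. Triplicate.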

[1] = molecular target: Toll-like receptor 2 (Mus musculus) (UniProt Q9QUN7); assay: Antagonist activity at TLR2 in mouse RAW264.7 cells assessed as PAM3CSK4-induced NO production at 150 uM measured after 24 hrs by Griess assay; type: cell-based; outline: as §1
Chain of Toll-like receptor 2 (Mus musculus) (Q9QUN7 whole entry): as above

[2] = molecular target: Toll-like receptor 2 (Homo sapiens) (UniProt O60603); assay: Inhibition of TLR2 in human HEK-Blue hTLR2 cells assessed as suppression of PAM3CSK4-induced SEAP signaling after 24 hrs by quanti-blue assay; type: cell-based
Chain of Toll-like receptor 2 (Homo sapiens) (O60603 whole entry): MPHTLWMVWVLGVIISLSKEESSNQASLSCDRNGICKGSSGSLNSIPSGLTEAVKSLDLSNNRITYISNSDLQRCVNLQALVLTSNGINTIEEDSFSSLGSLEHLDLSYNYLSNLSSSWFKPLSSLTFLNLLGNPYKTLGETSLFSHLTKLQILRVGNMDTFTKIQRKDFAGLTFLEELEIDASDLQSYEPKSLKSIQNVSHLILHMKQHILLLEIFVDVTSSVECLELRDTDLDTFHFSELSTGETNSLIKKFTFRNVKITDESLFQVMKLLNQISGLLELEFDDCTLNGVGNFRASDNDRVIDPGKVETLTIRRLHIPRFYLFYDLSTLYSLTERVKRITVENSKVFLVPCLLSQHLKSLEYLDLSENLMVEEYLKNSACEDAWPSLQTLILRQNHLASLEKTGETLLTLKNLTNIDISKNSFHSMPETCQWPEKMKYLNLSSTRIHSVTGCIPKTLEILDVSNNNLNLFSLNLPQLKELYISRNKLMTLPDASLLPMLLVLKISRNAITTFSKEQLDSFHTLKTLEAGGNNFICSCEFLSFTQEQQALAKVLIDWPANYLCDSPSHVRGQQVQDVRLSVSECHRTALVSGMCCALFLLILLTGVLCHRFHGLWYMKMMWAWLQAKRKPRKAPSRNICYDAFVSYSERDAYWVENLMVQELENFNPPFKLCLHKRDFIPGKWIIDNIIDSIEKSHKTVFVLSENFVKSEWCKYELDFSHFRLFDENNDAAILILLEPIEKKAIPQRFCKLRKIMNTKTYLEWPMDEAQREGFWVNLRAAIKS
Outline: (§2)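 HEK-Blue hTLR2 cells (human TLR2, CD14 and NF-κB/AP-1-driven SEAP reporter), 4×10^4 per well, grown 24 h in DMEM/10% FBS. Changed to plain DMEM with compound (0–100 µM) plus 20 ng/ml Pam3CSK4 (TLR1/2) or 20 ng/ml Pam2CSK4 (TLR2/6) for 24 h. Supernatant SEAP read with QUANTI-Blue at 37 °C, OD620 after 15–30 min. Mean ± SD of three independent experiments.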

RAW264.7 = assay: Cytotoxicity against mouse RAW264.7 cells assessed as effect on cell viability at 6.25 to 100 uM cotreated with PAM3CSK4 measured after 24 hrs by MTT assay; type: cell-based; details: raw264.7, 24 h
Outline: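 RAW 264.7 cells, 80,000 per well, grown 24 h in DMEM/10% FBS/pen-strep. Medium then switched to plain DMEM containing compound plus Pam3CSK4 (final 200 ng/ml) for 24 h. MTT (5 mg/ml stock in PBS) added for 4 h, formazan dissolved in DMSO, absorbance read at 450 nm.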

[3] = molecular target: Toll-like receptor 2 (Homo sapiens) (UniProt O60603); assay: Inhibition of TLR2 in human HEK-Blue hTLR2 cells assessed as suppression of PAM3CSK4-induced SEAP signaling at 25 uM after 24 hrs by quanti-blue assay relative to control; type: cell-based; outline: as §2
[4] = molecular target: Toll-like receptor 3 (Homo sapiens) (UniProt O15455); assay: Inhibition of Poly:IC-induced TLR3 activation in human HEK-Blue hTLR3 cells; type: cell-based
Chain of Toll-like receptor 3 (Homo sapiens) (O15455 whole entry): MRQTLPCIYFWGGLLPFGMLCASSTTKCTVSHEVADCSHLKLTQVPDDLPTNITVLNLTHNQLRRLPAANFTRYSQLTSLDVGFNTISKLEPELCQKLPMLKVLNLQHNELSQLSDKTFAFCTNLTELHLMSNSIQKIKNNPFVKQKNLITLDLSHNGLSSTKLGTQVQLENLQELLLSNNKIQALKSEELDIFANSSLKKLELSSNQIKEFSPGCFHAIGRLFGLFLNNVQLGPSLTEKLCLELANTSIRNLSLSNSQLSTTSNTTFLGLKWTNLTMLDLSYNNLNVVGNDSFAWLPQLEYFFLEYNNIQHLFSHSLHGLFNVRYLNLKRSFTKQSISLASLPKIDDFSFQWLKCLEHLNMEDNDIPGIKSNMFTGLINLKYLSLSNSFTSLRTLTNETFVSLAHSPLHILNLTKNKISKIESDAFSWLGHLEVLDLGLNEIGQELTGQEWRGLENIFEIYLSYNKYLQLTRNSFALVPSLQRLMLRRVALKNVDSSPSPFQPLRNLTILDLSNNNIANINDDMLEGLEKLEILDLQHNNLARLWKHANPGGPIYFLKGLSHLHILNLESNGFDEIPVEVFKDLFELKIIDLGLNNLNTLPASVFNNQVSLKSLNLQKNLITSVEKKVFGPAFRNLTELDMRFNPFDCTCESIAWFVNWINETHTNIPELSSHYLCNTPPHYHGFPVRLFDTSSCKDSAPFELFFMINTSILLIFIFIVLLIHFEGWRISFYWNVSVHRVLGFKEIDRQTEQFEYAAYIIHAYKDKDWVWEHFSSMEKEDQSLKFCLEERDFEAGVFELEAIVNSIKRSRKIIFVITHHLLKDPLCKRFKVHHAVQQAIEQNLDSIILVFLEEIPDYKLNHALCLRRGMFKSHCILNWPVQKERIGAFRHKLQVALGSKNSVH
Outline: (§3)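 HEK-Blue hTLR4 or hTLR3 reporter cells, 4×10^4 per well, grown 24 h, then switched to plain DMEM with compound (0–50 µM). Stimulant was 20 ng/ml LPS for hTLR4 and 20 µg/ml Poly:IC for hTLR3, for 24 h. Supernatant SEAP measured by QUANTI-Blue at OD620. Vehicle as negative control. Three independent experiments.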

[5] = molecular target: Toll-like receptor 1/2 (Homo sapiens) (UniProt O60603+Q15399); assay: Inhibition of PAM3CSK4-induced TLR1/2 activation in human HEK-Blue hTLR2 cells; type: cell-based; outline: as §2
TLR2/TLR6 (Homo sapiens) = TLR2/TLR6 (Homo sapiens) (UniProt O60603+Q9Y2C9); assay: Inhibition of PAM2CSK4-induced TLR2/6 activation in human HEK-Blue hTLR2 cells; type: cell-based; outline: as §2
[6] = molecular target: Toll-like receptor 4 (Homo sapiens) (UniProt O00206); assay: Inhibition of LPS-induced TLR4 activation in human HEK-Blue hTLR4 cells; type: cell-based; outline: as §3
Chain of Toll-like receptor 4 (Homo sapiens) (O00206 whole entry): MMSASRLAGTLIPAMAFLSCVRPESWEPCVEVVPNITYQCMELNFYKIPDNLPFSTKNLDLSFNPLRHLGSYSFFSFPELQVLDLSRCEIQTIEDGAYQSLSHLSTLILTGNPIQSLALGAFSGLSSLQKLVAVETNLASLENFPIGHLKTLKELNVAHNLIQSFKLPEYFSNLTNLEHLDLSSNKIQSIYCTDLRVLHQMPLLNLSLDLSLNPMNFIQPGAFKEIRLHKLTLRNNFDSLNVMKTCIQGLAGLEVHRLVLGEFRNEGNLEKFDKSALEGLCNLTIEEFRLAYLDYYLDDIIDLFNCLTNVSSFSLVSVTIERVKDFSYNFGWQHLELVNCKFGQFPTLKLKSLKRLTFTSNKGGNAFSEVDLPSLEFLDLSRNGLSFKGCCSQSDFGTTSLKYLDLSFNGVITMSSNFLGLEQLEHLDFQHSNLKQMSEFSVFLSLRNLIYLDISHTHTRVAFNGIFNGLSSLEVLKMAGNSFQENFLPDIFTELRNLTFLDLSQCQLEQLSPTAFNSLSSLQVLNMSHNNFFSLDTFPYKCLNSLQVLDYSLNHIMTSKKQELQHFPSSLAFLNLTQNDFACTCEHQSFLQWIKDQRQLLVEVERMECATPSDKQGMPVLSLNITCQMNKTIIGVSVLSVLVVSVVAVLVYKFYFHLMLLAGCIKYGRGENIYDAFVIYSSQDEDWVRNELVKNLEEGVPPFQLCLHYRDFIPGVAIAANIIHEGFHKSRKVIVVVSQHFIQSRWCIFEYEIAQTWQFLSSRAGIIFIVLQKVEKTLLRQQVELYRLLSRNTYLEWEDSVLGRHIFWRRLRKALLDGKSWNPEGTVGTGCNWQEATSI

[7] = Inhibition of PAM3CSK4-induced TLR2 expression in human HEK-Blue Htlr2 cells at 12.5 uM by Western blot analysis relative to control; type: functional; details: HEK-Blue hTLR2, read-out: INH
Outline: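 HEK-Blue hTLR2 cells, 1.5×10^6 per well, grown 24 h, then in plain DMEM with compound and 50 ng/mL Pam3CSK4 for 24 h. Lysed in RIPA/PMSF. Equal lysate amounts run on SDS-PAGE and transferred to nitrocellulose. Blocked in 5% milk, probed overnight at 4 °C with anti-TLR2, then HRP secondary.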

[8] = molecular target: Toll-like receptor 2 (Homo sapiens) (UniProt O60603); assay: Inhibition of TLR2 in human PBMC cells assessed as PAM3CSK4-induced TLR1/2 heterodimerization formation by immunoprecipitation assay; type: cell-based
Outline: (§4)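 Human PBMC, 10^6 cells/mL, given vehicle, Pam3CSK4 (50 ng/mL) or Pam2CSK4 (50 ng/mL) with compound for 24 h. Lysates incubated with anti-TLR2 overnight at 4 °C, then protein A agarose for 4 h. Beads washed three times and boiled in SDS buffer. Immunoprecipitates blotted for TLR1, TLR2, TLR6 and MyD88.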

[9] = molecular target: Toll-like receptor 2 (Homo sapiens) (UniProt O60603); assay: Inhibition of TLR2 in human PBMC cells assessed as PAM2CSK4-induced TLR2/6 heterodimerization formation by immunoprecipitation assay; type: cell-based; outline: as §4
[10] = molecular target: Toll-like receptor 2 (Homo sapiens) (UniProt O60603); assay: Inhibition of TLR2 in human PBMC cells assessed as PAM3CSK4-induced TLR2/Myd88 heterodimerization formation by immunoprecipitation assay; type: cell-based; outline: as §4
[11] = molecular target: Toll-like receptor 2 (Mus musculus) (UniProt Q9QUN7); assay: Inhibition of TLR2 in mouse RAW264.7 cells assessed as decrease in PAM3CSK4 induced TNF-alpha expression at 25 uM measured after 24 hrs by ELISA relative to control; type: cell-based
Outline: (§5)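 RAW 264.7 cells or human PBMC, 1×10^6 per well in DMEM/10% FBS/pen-strep, treated with compound plus 50 ng/ml Pam3CSK4 for 24 h at 37 °C. Supernatants frozen at −80 °C. TNF-α measured by sandwich ELISA against recombinant standards, triplicate samples. Mean ± SD, three independent experiments.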

[12] = molecular target: Toll-like receptor 2 (Homo sapiens) (UniProt O60603); assay: Inhibition of TLR2 in human PBMC cells assessed as decrease in PAM3CSK4 induced TNF-alpha expression at 12.5 uM measured after 24 hrs by ELISA relative to control; type: cell-based; outline: as §5
[13] = molecular target: Toll-like receptor 2 (Mus musculus) (UniProt Q9QUN7); assay: Inhibition of TLR2 in mouse RAW264.7 cells assessed as decrease in PAM3CSK4 induced TNF-alpha expression measured after 24 hrs by ELISA; type: cell-based; outline: as §5
[14] = molecular target: Toll-like receptor 2 (Homo sapiens) (UniProt O60603); assay: Inhibition of TLR2 in human PBMC cells assessed as PAM2CSK4-induced TLR2/Myd88 heterodimerization formation by immunoprecipitation assay; type: cell-based; outline: as §4
[15] = molecular target: Toll-like receptor 2 (Homo sapiens) (UniProt O60603); assay: Inhibition of TLR2 in human THP1 assessed as decrease in PAM3CSK4 induced TNF-alpha expression measured after 4 hrs by ELISA

IC50 (Toll-like receptor 2) [µM]	SMILES	other results
31.3	C=CCCCSC[C@H](N)C(=O)OC	–
54.9	C=CCCSC[C@H](NC(=O)c1ccc(O)cc1)C(=O)OC	–
–	C=CCCSC[C@H](N)C(=O)O	Activity [1]: inactive
53	C=CCCCSC[C@H](NC(=O)c1ccc(O)cc1)C(=O)OC	–
–	C=CCSC[C@H](N)C(=O)O	inhibition [2]: inactive; Activity [1]: inactive
–	C=CCCCSC[C@H](N)C(=O)O	Activity [1]: inactive
54.4	C=CCSC[C@H](N)C(=O)OC	–
–	N[C@@H](CSCc1ccc(F)cc1)C(=O)O	Activity [1]: inactive
58.5	C=CCSC[C@H](NC(=O)c1cc(O)cc(O)c1)C(=O)OC	–
32.6	COC(=O)[C@H](CSCc1ccccc1)NC(=O)c1cc(OC)c(OC)c(OC)c1	–
28.6	COC(=O)[C@H](CSCc1ccc(F)cc1)NC(=O)c1cc(OC)c(OC)c(OC)c1	–
39.2	C=CCCCSC[C@H](NC(=O)c1cc(O)c(O)c(O)c1)C(=O)OC	–
50.2	COC(=O)[C@H](CSCc1ccc(F)cc1)NC(=O)c1cc(O)c(O)c(O)c1	–
117	O=C(O)c1cc(O)cc(O)c1 [3,5-DIHYDROXYBENZOIC ACID]	–
49.3	C=CCSC[C@H](NC(=O)c1cc(OC)c(OC)c(OC)c1)C(=O)OC	–
–	C#CCSC[C@H](N)C(=O)O	Activity [1]: inactive
94.4	C#CCSC[C@H](N)C(=O)OC	–
57.7	C=CCCSC[C@H](NC(=O)c1cc(O)c(O)c(O)c1)C(=O)OC	–
99.6	COC(=O)[C@@H](N)CSCc1ccc(F)cc1	–

IC50 (Toll-like receptor 2) [µM]	SMILES	other results
52.1	C=CCSC[C@H](NC(=O)c1cc(O)c(O)c(O)c1)C(=O)OC	–
60.7	COC(=O)[C@H](CSCc1ccccc1)NC(=O)c1cc(O)c(O)c(O)c1	–
35.8	C=CCCSC[C@H](NC(=O)c1cc(O)cc(O)c1)C(=O)OC	–
22.5	C=CCCCSC[C@H](NC(=O)c1cc(OC)c(OC)c(OC)c1)C(=O)OC	Activity (RAW264.7): Non-Toxic; inhibition [3]: 50%; inhibition [2]: Dose-dependent effect; inhibition [4]: inactive; inhibition [5]: Active; inhibition (TLR2/TLR6 (Homo sapiens)): Active; inhibition [6]: inactive; inhibition at 12.5 µM [7]: > 90%; inhibition [8]: Active; inhibition [9]: Active; inhibition [10]: Active; inhibition [11]: 50%; inhibition [12]: > 95%; inhibition [13]: Dose-dependent effect; inhibition [14]: Active; inhibition [15]: Active
52.1	COC(=O)[C@H](CSCc1ccccc1)NC(=O)c1ccc(O)cc1	–
37.3	COC(=O)[C@H](CSCc1ccc(F)cc1)NC(=O)c1ccc(O)cc1	–
54.8	C#CCSC[C@H](NC(=O)c1ccc(O)cc1)C(=O)OC	–
50.5	COC(=O)[C@H](CSCc1ccccc1)NC(=O)c1cc(O)cc(O)c1	–
71.5	C#CCSC[C@H](NC(=O)c1cc(O)c(O)c(O)c1)C(=O)OC	–
40.5	C=CCSC[C@H](NC(=O)c1ccc(O)cc1)C(=O)OC	–
–	N[C@@H](CSCc1ccccc1)C(=O)O	Activity [1]: inactive
117	COC(=O)[C@@H](N)CSCc1ccccc1	–
27.3	C=CCCSC[C@H](NC(=O)c1cc(OC)c(OC)c(OC)c1)C(=O)OC	–
41.8	C#CCSC[C@H](NC(=O)c1cc(O)cc(O)c1)C(=O)OC	–
57.7	C=CCCCSC[C@H](NC(=O)c1cc(O)cc(O)c1)C(=O)OC	–
38.3	COC(=O)[C@H](CSCc1ccc(F)cc1)NC(=O)c1cc(O)cc(O)c1	–
118	O=C(O)c1ccc(O)cc1 [PARABEN]	–
45.5	C=CCCSC[C@H](N)C(=O)OC	–
53.2	C#CCSC[C@H](NC(=O)c1cc(OC)c(OC)c(OC)c1)C(=O)OC	–

SMILES	IC50 (Toll-like receptor 2) [µM]	other results
COc1cc(C(=O)O)cc(OC)c1OC [3,4,5-TRIMETHOXYBENZOIC ACID]	53.8	–
O=C(O)c1cc(O)c(O)c(O)c1 [GALLIC ACID]	69.3	–
